{"data": "Measured values gathered from unrelated publications", "CDK8 with cyclin C": "Cyclin-dependent kinase 8, with cyclin C (CDK8, Homo sapiens, UniProt P49336)", "CDK8": "Cyclin-dependent kinase 8 (CDK8, Homo sapiens, UniProt P49336)", "note": "Each line is one published result; the experiments were not run side by side."}
{"Structure (SMILES)": "O=C(Nc1cnn(-c2csc(C(=O)NC3COC3)c2)c1)Nc1c(F)cccc1Cl", "target": "CDK8 with cyclin C", "test": "enzyme activity, inhibitor", "conditions": "5 µM", "quantity": "remaining activity", "result": "99%"}
{"Structure (SMILES)": "Nc1ncnc2occ(-c3ccc(NC(=O)Nc4cc(C(F)(F)F)ccc4F)cc3)c12", "target": "CDK8", "test": "cell-free assay, inhibitor", "conditions": "20 µM", "quantity": "remaining signal", "result": "2%"}
{"Structure (SMILES)": "NS(=O)(=O)c1cc(NC(=O)Cc2ccccc2)ccc1Oc1cccc(Cl)c1", "target": "CDK8", "test": "cell-free assay, competition with immobilised ligand", "conditions": "1 µM", "quantity": "remaining binding", "result": "68%"}
{"Structure (SMILES)": "Cn1c2c(c3ccccc31)C(C#N)C(C)(C)NC2=O (centres unmarked)", "target": "CDK8", "test": "thermal stability, DSF", "conditions": "10 µM", "quantity": "ΔTm", "result": "0.8 °C"}
{"Structure (SMILES)": "CS(=O)(=O)N1CCCC(NC(=O)[C@H](CCC2CCCCC2)NC(=O)c2ccc(CNC(=O)c3cnc4ccccn34)cc2)C1 (some centres unmarked)", "target": "CDK8", "test": "cell-free assay, competition with immobilised ligand", "conditions": "0.1 µM", "quantity": "remaining binding", "result": "42%"}
{"Structure (SMILES)": "Cn1c2c(c3ccc(Cl)c(Cl)c31)C(C#N)C1(CCCCC1)NC2=O (racemic)", "target": "CDK8", "test": "thermal stability, DSF", "conditions": "10 µM", "quantity": "ΔTm", "result": "0.4 °C"}
{"Structure (SMILES)": "Cc1ccc(C(=O)Nc2ccc(CN3CCN(C)CC3)c(C(F)(F)F)c2)cc1C#Cc1cnc2cccnn12", "target": "CDK8", "test": "enzyme activity, inhibitor", "conditions": "23.5 nM", "quantity": "remaining activity", "result": "9.5%"}
{"Structure (SMILES)": "COc1ccnn2ncc(-c3ccnc(N(C)C)n3)c12", "target": "CDK8", "test": "binding", "conditions": "1 µM", "quantity": "remaining binding", "result": "100%"}
{"Structure (SMILES)": "CC(C)(C)c1nc(-c2cccc(NS(=O)(=O)c3c(F)cccc3F)c2F)c(-c2ccnc(N)n2)s1", "target": "CDK8 with cyclin C", "test": "enzyme activity, inhibitor, radiometric", "conditions": "1 µM", "quantity": "remaining activity", "result": "109%"}
{"Structure (SMILES)": "CN1CCN(C(=O)c2ccc3cc(CCNc4ccnc5ccc(C#N)cc45)ccc3c2)CC1", "target": "CDK8", "test": "binding, competition with immobilised ligand", "conditions": "2 µM", "quantity": "inhibition", "result": "> 85%"}
{"Structure (SMILES)": "Cn1c2c(c3ccc(Cl)c(Cl)c31)C(C#N)C1(CCNCC1)NC2=O (racemic)", "target": "CDK8", "test": "thermal stability, DSF", "conditions": "10 µM", "quantity": "ΔTm", "result": "2.2 °C"}
{"Structure (SMILES)": "O=C(N1CCS(=O)(=O)CC1)N1C[C@H](c2ccc(OC(F)(F)F)cc2)C[C@H](c2nc(C3CC3)no2)C1", "target": "CDK8", "test": "cell-free assay, competition with immobilised ligand", "conditions": "1 µM", "quantity": "remaining binding", "result": "100%"}
{"Structure (SMILES)": "CCN1CCC2(CC1)NC(=O)c1c(c3ccc(Cl)c(Cl)c3n1C)C2C#N (racemic)", "target": "CDK8", "test": "thermal stability, DSF", "conditions": "10 µM", "quantity": "ΔTm", "result": "1.2 °C"}
{"Structure (SMILES)": "Cc1c(NC(=O)c2cc(C(N)=O)nc3cc(F)ccc23)c(C(F)(F)F)nn1Cc1ccc(C(C)(C)C)cc1", "target": "CDK8", "test": "cell-free assay, competition with immobilised ligand", "conditions": "1 µM", "quantity": "remaining binding", "result": "100%"}
